Molecular target: T1, OR8D1 (Homo sapiens) (UniProt Q8WZ84)
T1 sequence (whole entry): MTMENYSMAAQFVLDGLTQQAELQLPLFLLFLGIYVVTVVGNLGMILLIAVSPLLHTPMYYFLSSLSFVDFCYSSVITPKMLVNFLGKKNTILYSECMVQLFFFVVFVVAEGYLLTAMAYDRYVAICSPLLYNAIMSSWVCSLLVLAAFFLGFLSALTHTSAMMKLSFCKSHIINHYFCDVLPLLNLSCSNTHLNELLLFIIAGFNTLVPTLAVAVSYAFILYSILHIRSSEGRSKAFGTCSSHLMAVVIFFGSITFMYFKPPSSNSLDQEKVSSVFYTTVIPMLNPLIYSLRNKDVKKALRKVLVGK
Details: stereoisomer not certain
Summary of the method: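 Whether a receptor–molecule pair is responsive (active) rests on the original authors' judgment that its measured signal was statistically different from baseline. Pairs without that judgment are non-responsive (inactive). Sources used varied assay methods, commonly transient luciferase assays in mammalian cell lines.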
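Further: active if original authors judged signal statistically different from baseline.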

| SMILES | odorant receptor agonist call |
| --- | --- |
| CC(=O)C1=NCCS1 | inactive |
| CC1=CCC(C(C)(C)S)CC1 (configuration not stated) | inactive |
| Cc1cccc(C)c1O | inactive |
| CCCC(=O)C(C)CC (configuration not stated) | inactive |
| SCCc1ccccc1 | inactive |
| Cc1ccc(C(C)C)cc1 | inactive |
| COc1cccc(OC)c1O | inactive |
| C=C1CCC2(C(C)C)CC12 (configuration not stated) | inactive |
| CSC | inactive |
| CC=CC(=O)C1=C(C)CCCC1(C)C | inactive |
| CCCCCC1CCC(=O)O1 (configuration not stated) | inactive |
| Cc1cccc(O)c1 | inactive |
| COC1=C(C)OC(C)C1=O (configuration not stated) | inactive |
| CCCCC=CC=O | inactive |
| CC(C)c1ccc(C=O)cc1 | inactive |
| CCC(=O)O | inactive |
| CC(=O)O | inactive |
| Cc1c[nH]c2ccccc12 | inactive |
| CCCCCCCC1CCC(=O)O1 (configuration not stated) | inactive |

| SMILES | odorant receptor agonist call |
| --- | --- |
| C=Cc1ccc(O)c(OC)c1 | inactive |
| COCCC(C)(C)S | inactive |
| C=CC(=O)CC | inactive |
| CC(=O)OCCC(C)C | inactive |
| CCCC(O)CC(=O)OCC (configuration not stated) | inactive |
| CCCSSCCC | inactive |
| CCCCCC=CCCC=O | inactive |
| CCOC(=O)C1CCCCC1 | inactive |
| CCO | inactive |
| C=CC(=C)CCC=C(C)C | inactive |
| CSSc1ccoc1C | inactive |
| CCC(S)C(C)=O (configuration not stated) | inactive |
| C=C1CCC2CC1C2(C)C (configuration not stated) | inactive |
| CSCCCO | inactive |
| CCCCC1CCC(=O)O1 (configuration not stated) | inactive |
| CCC(=O)C(C)=O | inactive |
| CCCCC(=O)O | inactive |
| CCCC(=O)OC | inactive |

Source: the M2OR odorant receptor database
